# Results from the M2OR odorant receptor database.
# Tests used:
# Conditions in all cases: stereoisomer not certain
# [1] = test system: T1, A0A140T8K4
# T1 sequence (whole entry): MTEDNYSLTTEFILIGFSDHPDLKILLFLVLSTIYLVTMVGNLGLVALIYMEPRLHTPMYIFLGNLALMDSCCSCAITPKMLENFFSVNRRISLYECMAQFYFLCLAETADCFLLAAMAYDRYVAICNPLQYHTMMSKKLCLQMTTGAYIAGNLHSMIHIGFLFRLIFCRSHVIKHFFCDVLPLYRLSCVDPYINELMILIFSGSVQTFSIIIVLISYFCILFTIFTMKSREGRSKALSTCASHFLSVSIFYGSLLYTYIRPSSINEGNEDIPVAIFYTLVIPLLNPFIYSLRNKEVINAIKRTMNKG
# In short: (§1)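 Values were gathered from published papers (main text and supplementary material), with extra details requested from the original authors when needed, and checked for typos and inconsistencies. Each receptor–molecule pair is called responsive (active) if the original authors judged the measured signal statistically different from baseline, and non-responsive (inactive) otherwise. Assay methods varied by source, often transient mammalian cell-line luciferase assays. Recorded details include cell line, G-protein, co-transfected protein and tags.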
# [2] = test system: T2, A0A1L1SVG7
# T2 sequence (whole entry): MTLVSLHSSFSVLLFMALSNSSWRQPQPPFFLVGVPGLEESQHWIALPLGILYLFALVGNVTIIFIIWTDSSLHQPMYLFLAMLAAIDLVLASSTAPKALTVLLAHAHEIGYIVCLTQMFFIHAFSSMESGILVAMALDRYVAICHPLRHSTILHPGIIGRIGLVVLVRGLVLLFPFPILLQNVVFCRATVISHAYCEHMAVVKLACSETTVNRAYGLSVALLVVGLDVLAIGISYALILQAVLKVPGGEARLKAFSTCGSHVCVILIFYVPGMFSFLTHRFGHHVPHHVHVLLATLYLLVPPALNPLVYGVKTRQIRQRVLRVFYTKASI
# In short: as §1
# [3] = test system: T3, A0A140T8K0
# T3 sequence (whole entry): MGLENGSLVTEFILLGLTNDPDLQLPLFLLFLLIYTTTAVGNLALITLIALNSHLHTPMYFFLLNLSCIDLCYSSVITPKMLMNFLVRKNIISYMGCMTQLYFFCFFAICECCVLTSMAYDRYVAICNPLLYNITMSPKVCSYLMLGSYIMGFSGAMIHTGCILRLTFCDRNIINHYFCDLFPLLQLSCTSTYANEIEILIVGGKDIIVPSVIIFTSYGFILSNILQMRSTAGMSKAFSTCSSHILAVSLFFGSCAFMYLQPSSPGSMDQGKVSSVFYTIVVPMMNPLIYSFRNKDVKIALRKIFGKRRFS
# In short: as §1
# [4] = test system: O10A2 H43R H207R K258T
# In short: as §1
# [5] = test system: O10A3 C8G
# In short: as §1
# [6] = test system: O10A6
# In short: as §1
# [7] = test system: O10AD G65C
# In short: as §1
# [8] = test system: O10D3 V134A R197K
# In short: as §1
# [9] = test system: O10G4 L24P V195E
# In short: as §1
# [10] = test system: O10G7 A18V P19Q G20A
# In short: as §1
# [11] = test system: O10G7 I28V
# In short: as §1
# [12] = test system: O10H2
# In short: as §1
# [13] = test system: O10H3 R54H
# In short: as §1
# [14] = test system: O10H4 I50V
# In short: as §1
# [15] = test system: O10H5 S268Y
# In short: as §1
# [16] = test system: O10J1 M62I I103M
# In short: as §1
# [17] = test system: O10J1 M62I
# In short: as §1
# [18] = test system: O10J3 Q235R E319G
# In short: as §1
# [19] = test system: O10P1 R195K
# In short: as §1
# [20] = test system: O10Q1 E12D
# In short: as §1
# Chain of O10H2 (as listed by the source): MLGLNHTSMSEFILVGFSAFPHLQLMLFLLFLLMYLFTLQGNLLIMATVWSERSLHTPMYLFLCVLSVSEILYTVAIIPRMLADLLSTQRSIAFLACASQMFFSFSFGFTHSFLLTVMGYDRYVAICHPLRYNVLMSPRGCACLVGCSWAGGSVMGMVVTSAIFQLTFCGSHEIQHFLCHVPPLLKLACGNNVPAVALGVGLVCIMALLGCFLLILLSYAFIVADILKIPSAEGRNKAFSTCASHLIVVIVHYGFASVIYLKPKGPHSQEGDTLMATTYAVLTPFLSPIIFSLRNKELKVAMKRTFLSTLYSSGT
# Chain of O10A3 C8G (as listed by the source): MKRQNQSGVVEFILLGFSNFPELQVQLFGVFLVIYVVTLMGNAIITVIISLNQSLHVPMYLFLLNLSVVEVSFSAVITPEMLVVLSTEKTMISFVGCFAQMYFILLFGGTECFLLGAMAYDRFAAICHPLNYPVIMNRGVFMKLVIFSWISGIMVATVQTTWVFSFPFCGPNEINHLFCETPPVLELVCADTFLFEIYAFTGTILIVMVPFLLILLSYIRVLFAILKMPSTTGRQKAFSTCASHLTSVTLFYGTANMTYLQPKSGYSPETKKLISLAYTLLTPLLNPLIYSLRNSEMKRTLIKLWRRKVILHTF
# Chain of O10Q1 E12D (as listed by the source, stated change not applied): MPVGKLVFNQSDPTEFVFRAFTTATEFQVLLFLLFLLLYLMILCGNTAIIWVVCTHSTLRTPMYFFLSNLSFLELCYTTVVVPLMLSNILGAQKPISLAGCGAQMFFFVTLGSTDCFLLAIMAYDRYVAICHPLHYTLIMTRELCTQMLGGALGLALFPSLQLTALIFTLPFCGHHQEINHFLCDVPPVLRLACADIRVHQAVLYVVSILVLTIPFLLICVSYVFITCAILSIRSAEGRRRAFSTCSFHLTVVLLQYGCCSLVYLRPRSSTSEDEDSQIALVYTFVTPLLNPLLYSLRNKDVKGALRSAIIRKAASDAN
# Chain of O10H4 I50V (as listed by the source, stated change not applied): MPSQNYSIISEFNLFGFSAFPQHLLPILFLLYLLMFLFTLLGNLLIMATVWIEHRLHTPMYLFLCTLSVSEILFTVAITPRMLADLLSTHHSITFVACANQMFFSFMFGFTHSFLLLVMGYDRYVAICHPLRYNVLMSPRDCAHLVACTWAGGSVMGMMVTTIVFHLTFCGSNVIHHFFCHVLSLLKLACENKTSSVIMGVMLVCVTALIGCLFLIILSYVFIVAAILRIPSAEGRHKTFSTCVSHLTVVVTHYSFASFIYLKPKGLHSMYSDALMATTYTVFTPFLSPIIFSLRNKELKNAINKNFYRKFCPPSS
# Chain of O10A6 (as listed by the source): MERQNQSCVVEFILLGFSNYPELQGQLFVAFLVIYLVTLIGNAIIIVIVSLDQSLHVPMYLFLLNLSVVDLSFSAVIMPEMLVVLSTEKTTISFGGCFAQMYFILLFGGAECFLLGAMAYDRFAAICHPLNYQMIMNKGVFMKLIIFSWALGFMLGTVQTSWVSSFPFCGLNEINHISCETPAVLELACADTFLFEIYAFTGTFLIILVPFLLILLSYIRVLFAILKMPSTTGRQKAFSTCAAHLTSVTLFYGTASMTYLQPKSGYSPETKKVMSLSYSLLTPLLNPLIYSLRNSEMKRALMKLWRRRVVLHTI
# Chain of O10P1 R195K (as listed by the source, stated change not applied): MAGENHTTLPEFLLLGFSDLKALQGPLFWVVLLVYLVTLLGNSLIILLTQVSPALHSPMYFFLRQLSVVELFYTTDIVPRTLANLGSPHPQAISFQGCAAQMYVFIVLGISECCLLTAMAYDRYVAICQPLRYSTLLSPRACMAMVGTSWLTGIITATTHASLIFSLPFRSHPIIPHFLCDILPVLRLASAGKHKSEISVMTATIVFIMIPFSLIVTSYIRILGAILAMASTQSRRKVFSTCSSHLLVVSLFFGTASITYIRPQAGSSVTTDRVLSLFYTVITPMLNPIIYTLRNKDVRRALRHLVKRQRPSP
# Chain of O10AD G65C (as listed by the source, stated change not applied): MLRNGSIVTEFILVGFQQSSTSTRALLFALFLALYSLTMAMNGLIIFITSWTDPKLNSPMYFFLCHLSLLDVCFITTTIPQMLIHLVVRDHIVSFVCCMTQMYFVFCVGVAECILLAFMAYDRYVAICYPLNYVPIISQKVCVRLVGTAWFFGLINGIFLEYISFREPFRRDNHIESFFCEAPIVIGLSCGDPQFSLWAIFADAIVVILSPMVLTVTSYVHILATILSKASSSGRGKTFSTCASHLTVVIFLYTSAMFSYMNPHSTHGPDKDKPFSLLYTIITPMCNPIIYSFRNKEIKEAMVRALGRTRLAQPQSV
# Chain of O10H5 S268Y (as listed by the source, stated change not applied): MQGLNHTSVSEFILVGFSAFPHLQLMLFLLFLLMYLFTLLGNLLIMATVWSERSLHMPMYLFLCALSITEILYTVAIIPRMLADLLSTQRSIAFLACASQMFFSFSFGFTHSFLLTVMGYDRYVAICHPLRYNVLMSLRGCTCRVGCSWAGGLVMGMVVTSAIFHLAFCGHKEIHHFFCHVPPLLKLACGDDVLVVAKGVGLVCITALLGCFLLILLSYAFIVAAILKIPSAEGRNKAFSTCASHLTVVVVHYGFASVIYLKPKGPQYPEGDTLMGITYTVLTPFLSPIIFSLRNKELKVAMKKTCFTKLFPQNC
# Chain of O10H3 R54H (as listed by the source, stated change not applied): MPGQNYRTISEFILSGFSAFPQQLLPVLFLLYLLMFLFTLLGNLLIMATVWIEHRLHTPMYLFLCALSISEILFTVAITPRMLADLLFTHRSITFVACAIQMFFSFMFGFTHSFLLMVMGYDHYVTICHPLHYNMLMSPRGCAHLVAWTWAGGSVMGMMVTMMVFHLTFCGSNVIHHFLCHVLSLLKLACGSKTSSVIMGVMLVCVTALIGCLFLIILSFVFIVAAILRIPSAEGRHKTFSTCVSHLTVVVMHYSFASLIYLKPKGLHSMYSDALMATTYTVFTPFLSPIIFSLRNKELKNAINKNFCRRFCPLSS
# Chain of O10G7 I28V (as listed by the source, stated change not applied): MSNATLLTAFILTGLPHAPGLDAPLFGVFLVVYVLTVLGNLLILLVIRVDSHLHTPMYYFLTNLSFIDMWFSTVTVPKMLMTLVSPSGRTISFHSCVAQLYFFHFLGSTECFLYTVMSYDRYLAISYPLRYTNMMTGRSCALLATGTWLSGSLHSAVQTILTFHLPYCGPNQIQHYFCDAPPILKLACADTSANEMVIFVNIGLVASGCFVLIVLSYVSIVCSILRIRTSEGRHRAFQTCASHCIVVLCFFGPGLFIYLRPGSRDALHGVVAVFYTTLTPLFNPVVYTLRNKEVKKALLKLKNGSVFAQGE
# Chain of O10J1 M62I (as listed by the source, stated change not applied): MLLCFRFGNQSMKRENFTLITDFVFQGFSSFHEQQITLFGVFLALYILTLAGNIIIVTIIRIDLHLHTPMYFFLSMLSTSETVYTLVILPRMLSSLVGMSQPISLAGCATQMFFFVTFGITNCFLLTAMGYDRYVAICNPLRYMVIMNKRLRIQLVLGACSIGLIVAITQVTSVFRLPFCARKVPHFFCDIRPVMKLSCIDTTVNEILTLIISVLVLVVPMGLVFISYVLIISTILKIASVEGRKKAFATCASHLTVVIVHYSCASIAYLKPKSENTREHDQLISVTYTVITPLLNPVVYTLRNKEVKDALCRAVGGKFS
structure (smiles),measurement,setting,value
C=CCc1ccccc1,odorant receptor agonist call,[1],inactive
same,odorant receptor agonist call,[2],inactive
CCC1CCC(=O)O1 (stereo not given),odorant receptor agonist call,[1],inactive
same,odorant receptor agonist call,[2],inactive
OCc1ccc2c(c1)OCO2,odorant receptor agonist call,[3],inactive
O=Cc1ccc2c(c1)OCO2,odorant receptor agonist call,[3],inactive
CC(C=O)Cc1ccc2c(c1)OCO2 (stereo not given),odorant receptor agonist call,[3],inactive
O=Cc1ccccc1,odorant receptor agonist call,[3],inactive
CCCCC(Br)C(=O)O (stereo not given),odorant receptor agonist call,[3],inactive
Oc1ccccc1Br,odorant receptor agonist call,[3],inactive
CCCCCCC(Br)C(=O)O (stereo not given),odorant receptor agonist call,[3],inactive
C=CCOC(=O)Cc1ccccc1,odorant receptor agonist call,[3],inactive
same,odorant receptor agonist call,[1],inactive
same,odorant receptor agonist call,[2],inactive
same,odorant receptor agonist call,[4],inactive
same,odorant receptor agonist call,[5],inactive
same,odorant receptor agonist call,[6],inactive
same,odorant receptor agonist call,[7],inactive
same,odorant receptor agonist call,[8],inactive
same,odorant receptor agonist call,[9],inactive
same,odorant receptor agonist call,[10],inactive
same,odorant receptor agonist call,[11],inactive
same,odorant receptor agonist call,[12],inactive
same,odorant receptor agonist call,[13],inactive
same,odorant receptor agonist call,[14],inactive
same,odorant receptor agonist call,[15],inactive
same,odorant receptor agonist call,[16],inactive
same,odorant receptor agonist call,[17],inactive
same,odorant receptor agonist call,[18],inactive
same,odorant receptor agonist call,[19],inactive
same,odorant receptor agonist call,[20],inactive
COc1ccc(C=O)cc1,odorant receptor agonist call,[3],inactive
O=CC=Cc1ccccc1,odorant receptor agonist call,[3],inactive
same,odorant receptor agonist call,[12],active
CSSC,odorant receptor agonist call,[3],inactive
O=c1cc(O)c2ccccc2o1,odorant receptor agonist call,[3],inactive
same,odorant receptor agonist call,[1],inactive
same,odorant receptor agonist call,[2],inactive
C=C(C)C1CC=C(C=O)CC1 (stereo not given),odorant receptor agonist call,[3],inactive
Cc1ccc(OC(=O)Cc2ccccc2)cc1,odorant receptor agonist call,[3],inactive
